{"source": "ChEMBL document CHEMBL3877293", "about": "“Synthesis and Antineoplastic Evaluation of Novel Unsymmetrical 1,3,4-Oxadiazoles” (J Med Chem, 2016)", "key": {"[1]": {"tested_on": "HeLa", "test": "Antiproliferative activity against human HeLa cells at 2 uM after 72 hrs by XTT assay", "type": "functional, cell-based"}, "[2]": {"test": "Antiproliferative activity against human T98G cells after 72 hrs by XTT assay", "type": "functional, cell-based", "summary_of_the_method": "(§1)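 Cells plated at 1500–2000 per well by doubling time, treated after 24 h with a concentration series in six triplicate wells, and incubated 72 h without a medium change. XTT reagent was then added for 4 h at 37 °C and absorbance read at 490 nm. IC50 is the concentration halving absorbance versus untreated cells. Experiments run in triplicate.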"}, "[3]": {"test": "Antiproliferative activity against human Kelly cells after 72 hrs by XTT assay", "type": "functional, cell-based", "summary_of_the_method": "as §1"}, "[4]": {"test": "Antiproliferative activity against human LAN1 cells after 72 hrs by XTT assay", "type": "functional, cell-based", "conditions": "LAN1, 72 h", "summary_of_the_method": "as §1"}, "[5]": {"tested_on": "MCF7", "test": "Selectivity ratio of IC50 for human MCF7 cells to IC50 for human T98G cells", "type": "functional", "summary_of_the_method": "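XTT viability: 1500–2000 cells/well plated by doubling time; compounds added after 24 h, then 72 h further culture without medium change. XTT reagent 4 h at 37 °C, absorbance read at 490 nm. IC50 is the concentration halving absorbance versus untreated cells; triplicate experiments. Ratio is MCF7 IC50 divided by IC50 in the named line.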"}, "[6]": {"test": "Cytotoxicity against human HeLa cells assessed as inhibition of colony formation at 0.03 uM after 2 weeks by crystal violet staining based assay relative to control", "type": "functional", "conditions": "336 h", "summary_of_the_method": "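HeLa seeded at 100-200 cells/well in six-well plates and treated with 0.3 or 0.03 μM compound (DMSO control). Medium with compound changed every 3 days for about two weeks, until control colonies were visible. Colonies fixed and stained with 6.0% glutaraldehyde/0.5% crystal violet for 30 min, then counted against control. Done in triplicate.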"}, "[7]": {"tested_on": "MCF7", "test": "Antiproliferative activity against human MCF7 cells at 0.5 uM after 72 hrs in presence of MRP1 inhibitor reversan by XTT assay relative to control", "type": "functional, cell-based", "summary_of_the_method": "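Mcf7 cells treated after 24 h for 72 h at 37 °C, 5% CO2 with test compound at 0.5 μM alone or combined with harmine (1, 3, 5 μM) or reversan (5, 15, 25 μM). XTT was added for 4 h at 37 °C, absorbance read at 490 nm, and viability compared with control.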"}, "[8]": {"test": "Cell cycle arrest in human HeLa cells assessed as S phase accumulation at 1 uM after 8 hrs by propidium iodide staining based flow cytometry (reference value: 19.2%)", "type": "functional"}, "[9]": {"test": "Cell cycle arrest in human MCF7 cells assessed as G1 phase accumulation at 1 uM after 144 hrs by propidium iodide staining based flow cytometry (reference value: 65.9%)", "type": "functional"}, "[10]": {"test": "Cell cycle arrest in human RD cells assessed as G1 phase accumulation at 1 uM after 24 hrs by propidium iodide staining based flow cytometry (reference value: 56.7 +/- 1.48%)", "type": "functional"}, "[11]": {"test": "Cell cycle arrest in human T98G cells assessed as subG1 phase accumulation at 1 uM after 24 hrs by propidium iodide staining based flow cytometry relative to DMSO control", "type": "functional"}, "[12]": {"test": "Cell cycle arrest in human T98G cells assessed as G2/M phase accumulation at 1 uM after 24 hrs by propidium iodide staining based flow cytometry (reference value: 8.8 +/- 0.93%)", "type": "functional"}, "[13]": {"test": "Cell cycle arrest in human SH-SY5Y cells assessed as G2/M phase accumulation at 1 uM after 24 hrs by propidium iodide staining based flow cytometry (reference value: 26.2 +/- 1.27%)", "type": "functional"}, "[14]": {"test": "Cell cycle arrest in human A549 cells assessed as subG1 phase accumulation at 1 uM after 24 hrs by propidium iodide staining based flow cytometry relative to DMSO control", "type": "functional"}, "[15]": {"test": "Cell cycle arrest in human A549 cells assessed as G1 phase accumulation at 1 uM after 24 hrs by propidium iodide staining based flow cytometry (reference value: 65.4 +/- 1.84%)", "type": "functional"}, "[16]": {"test": "Cell cycle arrest in human Kelly cells assessed as G1 phase accumulation at 1 uM after 24 hrs by propidium iodide staining based flow cytometry (reference value: 65.9 +/- 1.87%)", "type": "functional"}, "[17]": {"test": "Cell cycle arrest in human Kelly cells assessed as G2/M phase accumulation at 1 uM after 24 hrs by propidium iodide staining based flow cytometry (reference value: 18 +/- 1.28%)", "type": "functional"}, "[18]": {"test": "Cell cycle arrest in human LAN1 cells assessed as S phase accumulation at 1 uM after 24 hrs by propidium iodide staining based flow cytometry (reference value: 23.5 +/- 1.32%)", "type": "functional"}, "[19]": {"test": "Cell cycle arrest in human PC3 cells assessed as G1 phase accumulation at 1 uM after 24 hrs by propidium iodide staining based flow cytometry (reference value: 67 +/- 1.47%)", "type": "functional", "conditions": "PC-3"}, "[20]": {"test": "Cell cycle arrest in human PC3 cells assessed as S phase accumulation at 1 uM after 24 hrs by propidium iodide staining based flow cytometry (reference value: 6.2 +/- 0.94%)", "type": "functional", "conditions": "PC-3"}, "[21]": {"test": "Cell cycle arrest in human MCF7 cells assessed as S phase accumulation at 1 uM treated for 24 hrs followed by compound washout measured after 24 hrs by propidium iodide staining based flow cytometry (reference value: 12.2%)", "type": "functional"}, "[22]": {"test": "Cell cycle arrest in human NB-1 cells assessed as G1 phase accumulation at 1 uM after 24 hrs by propidium iodide staining based flow cytometry (reference value: 75%)", "conditions": "nb1, 24 h"}, "[23]": {"test": "Cell cycle arrest in human NB-1 cells assessed as S phase accumulation at 1 uM after 24 hrs by propidium iodide staining based flow cytometry (reference value: 3.8%)", "conditions": "nb1, 24 h"}, "[24]": {"test": "Cell cycle arrest in human NB-1 cells assessed as G2/M phase accumulation at 1 uM after 24 hrs by propidium iodide staining based flow cytometry (reference value: 21.2%)", "conditions": "nb1, 24 h"}, "[25]": {"tested_on": "A549", "test": "Increase in p53 expression in human A549 cells at 1 uM after 24 hrs by immunoblot method relative to control", "type": "functional", "summary_of_the_method": "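After 24 h treatment at 1 μM, cells lysed in Tris pH 8/NaCl/glycerol/NP-40/EDTA buffer with protease inhibitors. Equal lysate amounts run on 10% SDS gels, blotted to nitrocellulose, probed for p53 with GAPDH as loading control, detected by enhanced chemiluminescence. Bands quantified by densitometry against GAPDH and compared with untreated cells; three independent experiments.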"}, "[26]": {"tested_on": "HeLa", "test": "Induction of apoptosis in human HeLa cells assessed as live cells at 5 uM after 48 hrs by Annexin-V FITC/propidium iodide staining based flow cytometry (reference value: 91.1%)", "type": "functional"}, "[27]": {"test": "Induction of apoptosis in human NB-1 cells assessed as live cells at 5 uM after 72 hrs by Annexin-V FITC/propidium iodide staining based flow cytometry (reference value: 93.3%)", "type": "cell-based, NB1", "conditions": "read-out: Activity"}, "[28]": {"test": "Induction of apoptosis in human NB-1 cells assessed as early apoptotic cells at 5 uM after 72 hrs by Annexin-V FITC/propidium iodide staining based flow cytometry (reference value: 3.2%)", "type": "cell-based", "conditions": "nb1, 72 h"}, "[29]": {"test": "Induction of apoptosis in human NB1 hTERT cells assessed as necrotic cells at 5 uM after 72 hrs by Annexin-V FITC/propidium iodide staining based flow cytometry (reference value: 1.6%)", "type": "functional"}, "[30]": {"test": "Antiproliferative activity against human IBR3G cells after 72 hrs by XTT assay", "type": "cell-based", "summary_of_the_method": "as §1"}, "[31]": {"test": "Antiproliferative activity against human IBR3-G SV40 cells after 72 hrs by XTT assay", "type": "functional, cell-based", "conditions": "IBR3-G SV40, 72 h", "summary_of_the_method": "as §1"}}, "note": "Calls of active or inactive are those of the source. The calls are words filed in the database; no cut-off is given here.", "data": [{"molecule": "Cc1[nH]c2c(c1-c1nnc(-c3ccccc3)o1)Cc1ccccc1-2", "values": [{"measurement": "Activity", "setting": "[1]", "value": "Active"}, {"measurement": "IC50", "setting": "[2]", "value": 60, "unit": "nM"}, {"measurement": "IC50", "setting": "[3]", "value": 250, "unit": "nM"}, {"measurement": "IC50", "setting": "[4]", "value": 380, "unit": "nM"}, {"measurement": "Ratio IC50", "setting": "[5]", "value": "28 - 34"}, {"measurement": "inhibition at 0.03 µM", "setting": "[6]", "value": "≤ 50", "unit": "%"}, {"measurement": "Activity", "setting": "[7]", "value": "Active"}, {"measurement": "Activity", "setting": "[8]", "value": 22.2, "unit": "%"}, {"measurement": "Activity", "setting": "[9]", "value": 14.5, "unit": "%"}, {"measurement": "Activity", "setting": "[10]", "value": 36.9, "unit": "%"}, {"measurement": "Activity", "setting": "[11]", "value": 16.8, "unit": "%"}, {"measurement": "Activity", "setting": "[12]", "value": 65.9, "unit": "%"}, {"measurement": "Activity", "setting": "[13]", "value": 43.9, "unit": "%"}, {"measurement": "Activity", "setting": "[14]", "value": 13.8, "unit": "%"}, {"measurement": "Activity", "setting": "[15]", "value": 11.4, "unit": "%"}, {"measurement": "Activity", "setting": "[16]", "value": 34.3, "unit": "%"}, {"measurement": "Activity", "setting": "[17]", "value": 42.9, "unit": "%"}, {"measurement": "Activity", "setting": "[18]", "value": 5.6, "unit": "%"}, {"measurement": "Activity", "setting": "[19]", "value": 23.3, "unit": "%"}, {"measurement": "Activity", "setting": "[20]", "value": 4.7, "unit": "%"}, {"measurement": "Activity", "setting": "[21]", "value": 11.6, "unit": "%"}, {"measurement": "Activity", "setting": "[22]", "value": 73, "unit": "%"}, {"measurement": "Activity", "setting": "[23]", "value": 3.2, "unit": "%"}, {"measurement": "Activity", "setting": "[24]", "value": 23.8, "unit": "%"}, {"measurement": "fold change (FC)", "setting": "[25]", "value": "2 - 3"}, {"measurement": "Activity", "setting": "[26]", "value": 6, "unit": "%"}, {"measurement": "viability at 72 h, 5 µM", "setting": "[27]", "value": 86.6, "unit": "%"}, {"measurement": "Activity", "setting": "[28]", "value": 4.2, "unit": "%"}, {"measurement": "Activity", "setting": "[29]", "value": 2.1, "unit": "%"}, {"measurement": "IC50", "setting": "[30]", "value": 770, "unit": "nM"}, {"measurement": "IC50", "setting": "[31]", "value": 210, "unit": "nM"}]}]}
